Reference: ChEMBL document CHEMBL1143775, “Convenient one pot synthesis of some novel derivatives of thiazolo[2,3-b]dihydropyrimidinone possessing 4-methylthiophenyl moiety and evaluation of their antibacterial and antifungal activities” (2007)
In brackets after ≈: the same amount, converted by molar mass.

Experiments:
Assay type in all cases: functional
Staphylococcus aureus [1] = test: Antibacterial activity against Staphylococcus aureus ATCC 25923
How it was run: (§1)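 Compound-loaded discs were placed on nutrient agar inoculated separately with fresh bacterial strains. Plates were incubated at 37 °C for 24 h with separate solvent and growth controls. Zone of inhibition and MIC were measured. Ciprofloxacin was the reference drug.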

Candida albicans [2] = test: Antifungal activity against Candida albicans NCIM 3100 by dilution method
How it was run: (§2)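 Serial dilution method on Sabouraud agar (peptone, D-glucose, agar; pH 5.7) seeded with a saline spore suspension made from a loopful of each strain. Plates were dried for 1 h at incubator temperature. Test solutions in DMSO went into punched wells, with a DMSO control. Incubation was at 37 °C for 3–4 days. Zone of inhibition and MIC were read against ciclopiroxolamine as standard.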

Staphylococcus aureus [3] = test: Antibacterial activity against Staphylococcus aureus ATCC 25923 at 10 ug/ml by disk diffusion method; conditions: read-out: IZ; how it was run: as §1
Talaromyces marneffei [4] = test: Antifungal activity against Penicillium marneffei by dilution method; how it was run: as §2
Escherichia coli [5] = test: Antibacterial activity against Escherichia coli ATCC 25922; how it was run: as §1
Candida albicans [6] = test: Antifungal activity against Candida albicans NCIM 3100 at 10 ug/ml; conditions: read-out: IZ; how it was run: as §2
Escherichia coli [7] = test: Antibacterial activity against Escherichia coli ATCC 25922 at 10 ug/ml; conditions: read-out: IZ; how it was run: as §1
Aspergillus flavus [8] = test: Antifungal activity against Aspergillus flavus NCIM 524 at 10 ug/ml; conditions: read-out: IZ; how it was run: as §2
Pseudomonas aeruginosa [9] = test: Antibacterial activity against Pseudomonas aeruginosa ATCC 27853 at 10 ug/ml; conditions: read-out: IZ; how it was run: as §1
Klebsiella pneumoniae [10] = test: Antibacterial activity against Klebsiella pneumoniae; how it was run: as §1
Klebsiella pneumoniae [11] = test: Antibacterial activity against Klebsiella pneumoniae at 10 ug/ml; conditions: read-out: IZ; how it was run: as §1
Aspergillus flavus [12] = test: Antifungal activity against Aspergillus flavus NCIM 524 by dilution method; how it was run: as §2
Aspergillus fumigatus [13] = test: Antifungal activity against Aspergillus fumigatus NCIM 902 at 10 ug/ml; conditions: read-out: IZ; how it was run: as §2
Talaromyces marneffei [14] = test: Antifungal activity against Penicillium marneffei at 10 ug/ml; conditions: read-out: IZ; how it was run: as §2
Pseudomonas aeruginosa [15] = test: Antibacterial activity against Pseudomonas aeruginosa ATCC 27853; how it was run: as §1
Aspergillus fumigatus [16] = test: Antifungal activity against Aspergillus fumigatus NCIM 902 by dilution method; how it was run: as §2

MIC (Staphylococcus aureus [1]) [µg/mL]	MIC (Candida albicans [2]) [µg/mL]	MIC (Talaromyces marneffei [4]) [µg/mL]	MIC (Escherichia coli [5]) [µg/mL]	MIC (Klebsiella pneumoniae [10]) [µg/mL]	MIC (Aspergillus flavus [12]) [µg/mL]	MIC (Pseudomonas aeruginosa [15]) [µg/mL]	MIC (Aspergillus fumigatus [16]) [µg/mL]	SMILES	zone of inhibition at 10 µg/mL (Staphylococcus aureus [3]) [mm]	zone of inhibition at 10 µg/mL (Candida albicans [6]) [mm]	zone of inhibition at 10 µg/mL (Escherichia coli [7]) [mm]	zone of inhibition at 10 µg/mL (Aspergillus flavus [8]) [mm]	zone of inhibition at 10 µg/mL (Pseudomonas aeruginosa [9]) [mm]	zone of inhibition at 10 µg/mL (Klebsiella pneumoniae [11]) [mm]	zone of inhibition at 10 µg/mL (Aspergillus fumigatus [13]) [mm]	zone of inhibition at 10 µg/mL (Talaromyces marneffei [14]) [mm]
12.5 (≈ 22.3 µM)	6 (≈ 10.7 µM)	6 (≈ 10.7 µM)	25 (≈ 44.6 µM)	12.5 (≈ 22.3 µM)	12.5 (≈ 22.3 µM)	12.5 (≈ 22.3 µM)	12.5 (≈ 22.3 µM)	CCOC(=O)C1=C(C)N=c2s/c(=C\c3ccc(F)c(Oc4ccccc4)c3)c(=O)n2C1c1ccc(SC)cc1 (centres undefined)	19	20	10	18	12	12	12	19
25 (≈ 44.5 µM)	12.5 (≈ 22.3 µM)	12.5 (≈ 22.3 µM)	25 (≈ 44.5 µM)	12.5 (≈ 22.3 µM)	25 (≈ 44.5 µM)	12.5 (≈ 22.3 µM)	12.5 (≈ 22.3 µM)	CCOC(=O)C1=C(C)N=c2s/c(=C\c3ccc(-c4ccc([N+](=O)[O-])cc4)o3)c(=O)n2C1c1ccc(SC)cc1 (centres undefined)	10	12	12	12	13	11	17	11
12.5 (≈ 26.7 µM)	6 (≈ 12.8 µM)	6 (≈ 12.8 µM)	12.5 (≈ 26.7 µM)	6 (≈ 12.8 µM)	12.5 (≈ 26.7 µM)	12.5 (≈ 26.7 µM)	6 (≈ 12.8 µM)	CCOC(=O)C1=C(C)N=c2s/c(=C\c3ccc(F)cc3)c(=O)n2C1c1ccc(SC)cc1 (centres undefined)	18	19	17	18	10	20	20	20
25 (≈ 53.6 µM)	12.5 (≈ 26.8 µM)	12.5 (≈ 26.8 µM)	25 (≈ 53.6 µM)	12.5 (≈ 26.8 µM)	25 (≈ 53.6 µM)	12.5 (≈ 26.8 µM)	12.5 (≈ 26.8 µM)	CCOC(=O)C1=C(C)N=c2s/c(=C\c3ccc(O)cc3)c(=O)n2C1c1ccc(SC)cc1 (centres undefined)	12	10	12	10	15	12	10	12
25 (≈ 52 µM)	6 (≈ 12.5 µM)	12.5 (≈ 26 µM)	25 (≈ 52 µM)	6 (≈ 12.5 µM)	12.5 (≈ 26 µM)	6 (≈ 12.5 µM)	6 (≈ 12.5 µM)	CCOC(=O)C1=C(C)N=c2s/c(=C\c3ccc(OC)cc3)c(=O)n2C1c1ccc(SC)cc1 (centres undefined)	12	20	10	17	24	21	21	12

Continued, molecule first:

SMILES	MIC (Staphylococcus aureus [1]) [µg/mL]	MIC (Candida albicans [2]) [µg/mL]	MIC (Talaromyces marneffei [4]) [µg/mL]	MIC (Escherichia coli [5]) [µg/mL]	MIC (Klebsiella pneumoniae [10]) [µg/mL]	MIC (Aspergillus flavus [12]) [µg/mL]	MIC (Pseudomonas aeruginosa [15]) [µg/mL]	MIC (Aspergillus fumigatus [16]) [µg/mL]	zone of inhibition at 10 µg/mL (Staphylococcus aureus [3]) [mm]	zone of inhibition at 10 µg/mL (Candida albicans [6]) [mm]	zone of inhibition at 10 µg/mL (Escherichia coli [7]) [mm]	zone of inhibition at 10 µg/mL (Aspergillus flavus [8]) [mm]	zone of inhibition at 10 µg/mL (Pseudomonas aeruginosa [9]) [mm]	zone of inhibition at 10 µg/mL (Klebsiella pneumoniae [11]) [mm]	zone of inhibition at 10 µg/mL (Aspergillus fumigatus [13]) [mm]	zone of inhibition at 10 µg/mL (Talaromyces marneffei [14]) [mm]
CCOC(=O)C1=C(C)N=c2s/c(=C\c3ccc4c(c3)OCO4)c(=O)n2C1c1ccc(SC)cc1 (centres undefined)	25 (≈ 50.5 µM)	12.5 (≈ 25.3 µM)	12.5 (≈ 25.3 µM)	25 (≈ 50.5 µM)	12.5 (≈ 25.3 µM)	25 (≈ 50.5 µM)	12.5 (≈ 25.3 µM)	12.5 (≈ 25.3 µM)	10	11	10	12	10	10	12	10
CCOC(=O)C1=C(C)N=c2s/c(=C\c3ccc(Cl)cc3Cl)c(=O)n2C1c1ccc(SC)cc1 (centres undefined)	12.5 (≈ 24.1 µM)	12.5 (≈ 24.1 µM)	12.5 (≈ 24.1 µM)	25 (≈ 48.1 µM)	12.5 (≈ 24.1 µM)	25 (≈ 48.1 µM)	12.5 (≈ 24.1 µM)	12.5 (≈ 24.1 µM)	18	12	11	10	13	10	11	10
CCOC(=O)C1=C(C)N=c2s/c(=C\c3ccc(O)c(OC)c3)c(=O)n2C1c1ccc(SC)cc1 (centres undefined)	12.5 (≈ 25.2 µM)	12.5 (≈ 25.2 µM)	6 (≈ 12.1 µM)	12.5 (≈ 25.2 µM)	12.5 (≈ 25.2 µM)	25 (≈ 50.3 µM)	6 (≈ 12.1 µM)	6 (≈ 12.1 µM)	20	10	18	11	23	18	21	19
CCOC(=O)C1=C(C)N=c2s/c(=C\c3ccc(Cl)cc3)c(=O)n2C1c1ccc(SC)cc1 (centres undefined)	25 (≈ 51.5 µM)	12.5 (≈ 25.8 µM)	12.5 (≈ 25.8 µM)	25 (≈ 51.5 µM)	12.5 (≈ 25.8 µM)	25 (≈ 51.5 µM)	12.5 (≈ 25.8 µM)	12.5 (≈ 25.8 µM)	10	11	10	12	12	10	11	10
